Source: BindingDB's records for doi:10.1021/jm00107a020 (Pfizer, 1991)
pIC50: −log10 of the molar value.

Biological target: Aldo-keto reductase family 1 member B1 (Homo sapiens, UniProt P15121)
Test: In vitro inhibition of human placental aldose reductase.
Summary of the method: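 Human placental aldose reductase, partly purified (placentae homogenized in 0.1 M K phosphate pH 7.0 with 5 mM 2-mercaptoethanol, spun 33000g, peak fractions pooled). Assay in 50 mM K phosphate pH 7.1 with 0.4 M ammonium sulfate, 0.067 mM NADPH, 1.0 mM DL-glyceraldehyde; enzyme set to 4 milliunits; NADPH oxidation at 340 nm, 25 °C, 10 min. IC50 by log linear regression.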

pIC50	SMILES
5.64	CCOC(=O)C1CN(Cc2cccc3ccccc23)C(=O)C1=O (configuration not stated)
5.64	CCOC(=O)C1CN(Cc2ccccc2Cl)C(=O)C1=O (configuration not stated)
